Laboratory results published in ChEMBL document CHEMBL2424574, “Structure-activity relationships and pharmacophore model of a noncompetitive pyrazoline containing class of GluN2C/GluN2D selective antagonists” (J Med Chem, 2013).

Columns and labels:
[1] = molecular target: Glutamate receptor ionotropic, NMDA 2D (Rattus norvegicus) (UniProt Q62645); test: Negative allosteric modulation of recombinant rat GluN2D receptor expressed in Xenopus laevis oocytes at 100 uM by two-electrode voltage clamp method; format: cell-based; conditions: Oocyte
Summary of the method: (§1)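 Two-electrode voltage clamp of Xenopus oocytes expressing rat GluN1 with GluN2A, 2B, 2C or 2D. Holding potential −40 mV in recording solution (mM: 90 NaCl, 1 KCl, 0.5 BaCl2, 0.005 EDTA, 10 HEPES, pH 7.4, 23 °C). Compounds diluted from 20 mM DMSO stocks to 0.05–0.1% final DMSO. IC50 from a Hill fit to the averaged composite concentration–response curve, 5–24 oocytes from 2–4 frogs.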

[2] = molecular target: Glutamate receptor ionotropic, NMDA 2C (Rattus norvegicus) (UniProt Q00961); test: Negative allosteric modulation of recombinant rat GluN2C receptor expressed in Xenopus laevis oocytes at 100 uM by two-electrode voltage clamp method; format: cell-based; conditions: Oocyte; summary of the method: as §1
[3] = molecular target: Glutamate receptor ionotropic, NMDA 2B (Rattus norvegicus) (UniProt Q00960); test: Negative allosteric modulation of recombinant rat GluN2B receptor expressed in Xenopus laevis oocytes at 100 uM by two-electrode voltage clamp method; format: cell-based; conditions: Oocyte; summary of the method: as §1
[4] = molecular target: Glutamate receptor ionotropic, NMDA 2A (Rattus norvegicus) (UniProt Q00959); test: Negative allosteric modulation of recombinant rat GluN2A receptor expressed in Xenopus laevis oocytes at 100 uM by two-electrode voltage clamp method; format: cell-based; conditions: Oocyte; summary of the method: as §1
[5] = molecular target: Glutamate receptor ionotropic, NMDA 2D (Rattus norvegicus, UniProt P35439+Q62645); test: Negative allosteric modulation of recombinant rat GluN2D receptor expressed in Xenopus laevis oocytes by two-electrode voltage clamp method; format: cell-based, Oocyte; summary of the method: as §1
[6] = molecular target: Glutamate receptor ionotropic, NMDA 2C (Rattus norvegicus, UniProt P35439+Q00961); test: Negative allosteric modulation of recombinant rat GluN2C receptor expressed in Xenopus laevis oocytes by two-electrode voltage clamp method; format: cell-based, Oocyte; summary of the method: as §1
[7] = molecular target: Glutamate receptor ionotropic, NMDA 2D (Homo sapiens, UniProt O15399+Q05586); test: Inhibition of NMDA GluN2D receptor (unknown origin)
Homo sapiens = species: Homo sapiens; test: Selectivity ratio of IC50 for NMDA GluN2B receptor (unknown origin) to IC50 for NMDA GluN2D receptor (unknown origin)
Rattus norvegicus [8] = species: Rattus norvegicus; test: Selectivity ratio of IC50 for recombinant rat GluN2B receptor to IC50 for recombinant rat GluN2D receptor
Summary of the method: (§2)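 Rat GluN1 co-expressed with GluN2A, GluN2B or GluN2D in Xenopus oocytes. Two-electrode voltage clamp at −40 mV in 90 NaCl, 1 KCl, 0.5 BaCl2, 0.005 EDTA, 10 HEPES (mM), pH 7.4, 23 °C; final DMSO 0.1–0.05%. IC50s came from Hill fits to averaged composite concentration-response curves (5–24 oocytes, 2–4 frogs). Ratio is GluN2A or GluN2B IC50 over GluN2D IC50.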

[9] = molecular target: Glutamate receptor ionotropic, NMDA 2B (Rattus norvegicus, UniProt P35439+Q00960); test: Negative allosteric modulation of recombinant rat GluN2B receptor expressed in Xenopus laevis oocytes by two-electrode voltage clamp method; format: cell-based, Oocyte; summary of the method: as §1
Rattus norvegicus [10] = species: Rattus norvegicus; test: Selectivity ratio of IC50 for recombinant rat GluN2A receptor to IC50 for recombinant rat GluN2D receptor; summary of the method: as §2
[11] = molecular target: Glutamate receptor ionotropic, NMDA 2A (Rattus norvegicus, UniProt P35439+Q00959); test: Negative allosteric modulation of recombinant rat GluN2A receptor expressed in Xenopus laevis oocytes by two-electrode voltage clamp method; format: cell-based, Oocyte; summary of the method: as §1
MDCK [12] = test: Permeability across apical to basolateral side in dog MDCK cells expressing MDR1 assessed as compound recovery at 5 uM after 120 mins by LC-MS/MS analysis; format: ADME, cell-based, Canis lupus familiaris; conditions: 2 h
Summary of the method: (§3)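 MDR1-MDCK monolayers grown to confluence on collagen-coated polycarbonate membranes. Assay buffer was HBSS with 10 mM HEPES and 15 mM glucose, pH 7.4, and the receiver side also held 1% BSA. Monolayers were dosed apically (A-to-B) or basolaterally (B-to-A) at 5 μM, 37 °C, 5% CO2. Donor and receiver were sampled at 120 min, in duplicate, by LC-MS/MS (ESI). Papp and percent recovery were calculated from receiver/donor concentrations.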

MDCK [13] = test: Permeability across basolateral to apical side in dog MDCK cells expressing MDR1 assessed as compound recovery at 5 uM after 120 mins by LC-MS/MS analysis; format: ADME, cell-based, Canis lupus familiaris; conditions: 2 h; summary of the method: as §3
Liver microsomes [14] = test: Half life in human liver microsomes at 1 uM; format: ADME, Microsome
Summary of the method: (§4)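 Human liver microsomes 0.5 mg/mL in 100 mM potassium phosphate pH 7.4 with 5 mM MgCl2 and 1 μM test compound. Preincubated 3 min at 37 °C, then started with 1 mM NADPH, with a testosterone control in parallel. Sampled at 0, 10, 20, 30 and 60 min and quenched in cold acetonitrile/water with formic acid and internal standard. Percent remaining by LC-MS/MS (MRM) versus time 0. t1/2 = 0.693/k from the ln-remaining slope; CLint = k/protein concentration.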

Liver microsomes [15] = test: Metabolic stability in human liver microsomes assessed as compound remaining at 1 uM after 20 mins by LC-MS/MS analysis; format: ADME, Microsome; summary of the method: as §4
Liver microsomes [16] = test: Intrinsic clearance in human liver microsomes measured per mg of protein at 1 uM by LC-MS/MS analysis; format: ADME, Microsome; summary of the method: as §4
MDCK [17] = test: Apparent permeability across apical to basolateral side in dog MDCK cells expressing MDR1 at 5 uM after 120 mins by LC-MS/MS analysis; format: ADME, cell-based, Canis lupus familiaris; conditions: 2 h; summary of the method: as §3
MDCK [18] = test: Apparent permeability across basolateral to apical side in dog MDCK cells expressing MDR1 at 5 uM after 120 mins by LC-MS/MS analysis; format: ADME, cell-based, Canis lupus familiaris; conditions: 2 h; summary of the method: as §3
Liver microsomes [19] = test: Metabolic stability in human liver microsomes assessed as compound remaining at 1 uM after 30 mins by LC-MS/MS analysis; format: ADME, Microsome; conditions: 0.5 h; summary of the method: as §4
Liver microsomes [20] = test: Metabolic stability in human liver microsomes assessed as compound remaining at 1 uM after 60 mins by LC-MS/MS analysis; format: ADME, Microsome; conditions: 1 h; summary of the method: as §4
Liver microsomes [21] = test: Metabolic stability in human liver microsomes assessed as compound remaining at 1 uM after 10 mins by LC-MS/MS analysis; format: ADME, Microsome; summary of the method: as §4

Sequence of Glutamate receptor ionotropic, NMDA 2A (Rattus norvegicus) (Q00959 23-1464 limits assumed): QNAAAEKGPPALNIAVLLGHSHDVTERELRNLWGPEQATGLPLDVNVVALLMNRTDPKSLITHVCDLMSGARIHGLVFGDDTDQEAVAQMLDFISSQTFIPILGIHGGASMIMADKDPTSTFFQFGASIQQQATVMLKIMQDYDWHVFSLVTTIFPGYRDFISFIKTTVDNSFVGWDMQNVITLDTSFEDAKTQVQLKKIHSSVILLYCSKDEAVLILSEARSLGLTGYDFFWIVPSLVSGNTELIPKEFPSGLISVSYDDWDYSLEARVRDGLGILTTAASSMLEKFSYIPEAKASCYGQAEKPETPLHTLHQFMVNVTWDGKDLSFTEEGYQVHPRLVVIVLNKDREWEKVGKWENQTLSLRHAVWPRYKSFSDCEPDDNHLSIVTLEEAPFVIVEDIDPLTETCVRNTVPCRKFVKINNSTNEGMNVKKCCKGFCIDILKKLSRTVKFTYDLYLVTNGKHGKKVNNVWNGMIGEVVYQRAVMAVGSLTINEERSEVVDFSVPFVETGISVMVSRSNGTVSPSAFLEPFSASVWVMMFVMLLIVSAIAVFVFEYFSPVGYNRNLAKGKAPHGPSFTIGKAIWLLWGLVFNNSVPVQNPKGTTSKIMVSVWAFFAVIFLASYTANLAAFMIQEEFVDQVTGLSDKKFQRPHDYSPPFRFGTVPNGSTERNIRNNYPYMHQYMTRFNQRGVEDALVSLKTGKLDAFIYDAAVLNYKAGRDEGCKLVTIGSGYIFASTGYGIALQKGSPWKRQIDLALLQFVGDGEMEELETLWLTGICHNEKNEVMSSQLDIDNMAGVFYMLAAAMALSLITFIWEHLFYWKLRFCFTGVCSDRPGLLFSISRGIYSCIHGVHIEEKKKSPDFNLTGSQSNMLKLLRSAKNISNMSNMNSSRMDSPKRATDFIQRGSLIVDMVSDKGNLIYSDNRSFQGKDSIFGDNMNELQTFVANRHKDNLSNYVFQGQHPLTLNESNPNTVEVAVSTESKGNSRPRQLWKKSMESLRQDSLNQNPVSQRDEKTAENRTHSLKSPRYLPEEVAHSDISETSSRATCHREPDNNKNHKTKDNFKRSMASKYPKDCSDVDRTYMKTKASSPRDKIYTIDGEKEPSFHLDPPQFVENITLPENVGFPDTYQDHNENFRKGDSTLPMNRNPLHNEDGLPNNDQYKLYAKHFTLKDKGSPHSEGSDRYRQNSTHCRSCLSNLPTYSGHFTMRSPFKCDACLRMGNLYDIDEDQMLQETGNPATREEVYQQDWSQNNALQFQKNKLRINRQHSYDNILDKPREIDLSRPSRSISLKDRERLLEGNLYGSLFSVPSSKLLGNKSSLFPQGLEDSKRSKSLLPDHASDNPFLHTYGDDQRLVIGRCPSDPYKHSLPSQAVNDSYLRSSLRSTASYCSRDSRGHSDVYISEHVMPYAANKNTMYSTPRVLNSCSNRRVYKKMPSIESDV
Sequence of Glutamate receptor ionotropic, NMDA 2D (Rattus norvegicus) (Q62645 whole entry): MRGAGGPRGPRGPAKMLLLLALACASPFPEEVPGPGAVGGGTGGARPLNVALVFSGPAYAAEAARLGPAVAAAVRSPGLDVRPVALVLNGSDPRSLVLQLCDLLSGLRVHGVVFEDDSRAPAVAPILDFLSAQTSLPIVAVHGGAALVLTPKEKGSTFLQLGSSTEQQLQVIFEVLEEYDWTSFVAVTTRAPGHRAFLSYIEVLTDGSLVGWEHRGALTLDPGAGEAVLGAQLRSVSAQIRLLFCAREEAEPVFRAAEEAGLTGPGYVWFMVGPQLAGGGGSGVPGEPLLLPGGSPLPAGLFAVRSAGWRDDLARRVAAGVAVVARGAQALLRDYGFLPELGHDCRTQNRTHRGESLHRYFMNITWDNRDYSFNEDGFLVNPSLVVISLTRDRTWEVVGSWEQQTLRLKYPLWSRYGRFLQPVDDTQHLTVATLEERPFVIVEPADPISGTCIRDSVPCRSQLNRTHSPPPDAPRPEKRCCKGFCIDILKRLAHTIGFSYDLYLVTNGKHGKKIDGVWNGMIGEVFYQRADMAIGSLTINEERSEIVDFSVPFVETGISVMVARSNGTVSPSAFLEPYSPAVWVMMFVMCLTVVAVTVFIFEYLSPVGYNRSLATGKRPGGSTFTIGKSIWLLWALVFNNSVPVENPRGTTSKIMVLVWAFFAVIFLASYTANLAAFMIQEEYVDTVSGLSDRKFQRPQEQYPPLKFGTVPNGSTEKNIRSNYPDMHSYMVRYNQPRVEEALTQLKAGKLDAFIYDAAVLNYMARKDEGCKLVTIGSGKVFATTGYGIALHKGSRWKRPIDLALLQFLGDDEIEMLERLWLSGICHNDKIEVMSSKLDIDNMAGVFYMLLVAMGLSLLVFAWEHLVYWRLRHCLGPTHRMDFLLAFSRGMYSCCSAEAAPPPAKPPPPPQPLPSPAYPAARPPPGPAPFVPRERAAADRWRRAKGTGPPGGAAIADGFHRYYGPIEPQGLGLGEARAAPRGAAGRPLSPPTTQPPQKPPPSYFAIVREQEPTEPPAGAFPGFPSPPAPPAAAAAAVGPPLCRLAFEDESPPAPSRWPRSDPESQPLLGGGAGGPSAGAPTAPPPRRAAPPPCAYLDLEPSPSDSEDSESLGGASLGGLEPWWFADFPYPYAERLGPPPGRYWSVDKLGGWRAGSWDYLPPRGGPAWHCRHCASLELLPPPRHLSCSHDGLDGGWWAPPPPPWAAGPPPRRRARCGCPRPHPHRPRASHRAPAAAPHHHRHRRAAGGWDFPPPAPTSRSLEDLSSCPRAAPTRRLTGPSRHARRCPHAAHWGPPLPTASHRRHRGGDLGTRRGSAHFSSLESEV
Sequence of Glutamate receptor ionotropic, NMDA 2D (Rattus norvegicus, UniProt P35439+Q62645) (Q62645 whole entry, one chain of several): as the sequence (Q62645 whole entry) above
Sequence of Glutamate receptor ionotropic, NMDA 2A (Q00959 whole entry, one chain of several): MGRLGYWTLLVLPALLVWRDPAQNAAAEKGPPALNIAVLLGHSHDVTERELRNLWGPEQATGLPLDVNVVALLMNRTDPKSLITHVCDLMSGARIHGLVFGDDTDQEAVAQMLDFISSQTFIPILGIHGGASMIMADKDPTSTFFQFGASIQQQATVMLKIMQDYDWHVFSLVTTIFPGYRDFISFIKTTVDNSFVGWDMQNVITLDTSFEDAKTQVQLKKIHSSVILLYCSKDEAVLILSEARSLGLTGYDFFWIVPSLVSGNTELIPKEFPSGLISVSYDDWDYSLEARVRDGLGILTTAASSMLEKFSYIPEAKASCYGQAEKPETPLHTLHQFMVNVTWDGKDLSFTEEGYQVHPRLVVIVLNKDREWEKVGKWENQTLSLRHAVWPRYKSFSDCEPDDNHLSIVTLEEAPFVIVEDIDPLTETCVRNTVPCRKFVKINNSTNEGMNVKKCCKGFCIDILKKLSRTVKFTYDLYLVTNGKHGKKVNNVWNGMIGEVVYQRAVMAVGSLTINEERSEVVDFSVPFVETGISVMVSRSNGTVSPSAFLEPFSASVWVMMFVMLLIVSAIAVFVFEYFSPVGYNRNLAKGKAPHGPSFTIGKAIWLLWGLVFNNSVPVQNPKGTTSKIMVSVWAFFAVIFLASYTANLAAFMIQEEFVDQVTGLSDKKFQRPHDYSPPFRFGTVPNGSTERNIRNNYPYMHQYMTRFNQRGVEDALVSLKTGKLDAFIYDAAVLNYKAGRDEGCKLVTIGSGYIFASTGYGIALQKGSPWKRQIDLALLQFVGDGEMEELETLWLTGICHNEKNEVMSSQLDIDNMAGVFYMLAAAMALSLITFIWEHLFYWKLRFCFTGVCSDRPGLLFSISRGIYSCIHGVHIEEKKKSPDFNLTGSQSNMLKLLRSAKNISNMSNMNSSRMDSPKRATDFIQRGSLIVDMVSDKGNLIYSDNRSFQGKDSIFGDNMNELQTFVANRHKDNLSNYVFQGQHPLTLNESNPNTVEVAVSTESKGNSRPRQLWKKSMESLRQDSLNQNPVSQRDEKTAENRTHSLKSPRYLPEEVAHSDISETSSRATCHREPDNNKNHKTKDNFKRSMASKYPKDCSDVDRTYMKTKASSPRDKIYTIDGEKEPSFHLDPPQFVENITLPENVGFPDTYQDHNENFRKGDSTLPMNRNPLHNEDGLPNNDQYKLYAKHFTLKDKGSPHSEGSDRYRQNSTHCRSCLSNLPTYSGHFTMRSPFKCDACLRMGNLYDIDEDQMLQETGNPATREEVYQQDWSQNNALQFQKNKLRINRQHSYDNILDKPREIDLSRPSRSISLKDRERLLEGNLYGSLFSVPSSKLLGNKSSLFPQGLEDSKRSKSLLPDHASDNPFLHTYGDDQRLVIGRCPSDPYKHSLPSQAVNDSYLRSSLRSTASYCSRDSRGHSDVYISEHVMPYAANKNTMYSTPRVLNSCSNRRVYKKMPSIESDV

Row | inhibition [3] | inhibition [4] | IC50 [5] | IC50 [6] | Ratio IC50 (Rattus norvegicus [8]) | IC50 [9] | Ratio IC50 (Rattus norvegicus [10]) | IC50 [11] | SMILES | also measured
1 | < 30% | < 30% | – | – | – | – | – | – | COC(=O)CCC(=O)N1N=C(c2c(-c3ccccc3)c3cc(Cl)ccc3[nH]c2=O)CC1c1ccc(Br)cc1 (stereo unspecified) | inhibition [1]: < 30%; inhibition [2]: < 30%
2 | – | < 30% | 3.1 µM | 3.6 µM | – | – | – | – | O=C(O)CCC(=O)N1N=C(c2c(-c3ccccc3)c3cc(Cl)ccc3[nH]c2=O)CC1c1ccc(Br)cc1 (stereo unspecified) | –
3 | – | – | – | – | – | – | – | – | Cc1ccc2[nH]c(=O)c(C3=NN(C(=O)CCC(=O)O)C(c4ccc(Br)cc4)C3)c(-c3ccccc3)c2c1 (stereo unspecified) | IC50 [7]: 2.7 µM; Ratio IC50 (Homo sapiens): 41
4 | < 30% | < 30% | 4.5 µM | 5.5 µM | – | – | – | – | O=C(O)CCC(=O)N1N=C(c2c(-c3ccccc3)c3cc(Cl)ccc3[nH]c2=O)CC1c1ccc(Cl)cc1 (stereo unspecified) | –
5 | < 30% | < 30% | – | – | – | – | – | – | O=C(O)CCC(=O)N1N=C(c2c(O)nc3ccc(Cl)cc3c2-c2ccccc2)CC1c1ccccc1 (stereo unspecified) | –
6 | – | < 30% | 23 µM | 23 µM | 4 | 90 µM | – | – | O=C(O)CCC(=O)N1N=C(c2c(-c3ccccc3)c3cc(Cl)ccc3[nH]c2=O)CC1c1ccc2c(c1)OCO2 (stereo unspecified) | –
7 | < 30% | < 30% | – | – | – | – | – | – | COC(=O)CCCN1N=C(c2c(-c3ccc(Cl)cc3)c3ccccc3[nH]c2=O)CC1c1ccc(Cl)cc1 (stereo unspecified) | inhibition [1]: < 30%; inhibition [2]: < 30%
8 | < 30% | < 30% | – | – | – | – | – | – | O=C(O)CCC(=O)N1N=C(c2c(-c3ccccc3)c3cc(Cl)ccc3[nH]c2=O)CC1c1ccc(C(=O)O)cc1 (stereo unspecified) | inhibition [1]: < 30%; inhibition [2]: < 30%
9 | < 30% | – | 7 µM | 12 µM | – | – | 22 | 156 µM | N#Cc1ccc(-c2c(C3=NN(C(=O)CCC(=O)O)C(c4ccc(Cl)cc4)C3)c(=O)[nH]c3ccccc23)cc1 (stereo unspecified) | –
10 | < 30% | < 30% | 1.4 µM | 2.1 µM | – | – | – | – | O=C(O)/C=C/C(=O)N1N=C(c2c(-c3ccccc3)c3cc(Cl)ccc3[nH]c2=O)CC1c1ccc(Br)cc1 (stereo unspecified) | –
11 | < 30% | < 30% | – | – | – | – | – | – | O=C(CCCF)N1N=C(c2c(-c3ccc(Cl)cc3)c3ccccc3[nH]c2=O)CC1c1ccc(Cl)cc1 (stereo unspecified) | Drug recovery (MDCK [12]): 43%; Drug recovery (MDCK [13]): 67%; t1/2 (Liver microsomes [14]): 35 min; inhibition [1]: < 30%; Stability (Liver microsomes [15]): 49%; CLint (Liver microsomes [16]): 40 µL/min/mg; Papp (MDCK [17]): 3.88 ×10⁻⁶ cm/s; Papp (MDCK [18]): 9.52 ×10⁻⁶ cm/s; inhibition [2]: < 30%; Stability (Liver microsomes [19]): 49%; Stability (Liver microsomes [20]): 39%; Stability (Liver microsomes [21]): 67%
12 | < 30% | < 30% | – | 93 µM | – | – | – | – | COC(=O)c1ccc(C2CC(c3c(-c4ccccc4)c4cc(Cl)ccc4[nH]c3=O)=NN2C(=O)CCC(=O)O)cc1 (stereo unspecified) | –
13 | < 30% | < 30% | 19 µM | 39 µM | – | – | – | – | CN(C)c1ccc(C2CC(c3c(-c4ccccc4)c4cc(Cl)ccc4[nH]c3=O)=NN2C(=O)CCC(=O)O)cc1 (stereo unspecified) | –
14 | – | – | 1.9 µM | 4 µM | 37 | 71 µM | 13 | 24 µM | Cc1cccc(-c2c(C3=NN(C(=O)CCC(=O)O)C(c4ccc(Cl)cc4)C3)c(=O)[nH]c3ccccc23)c1 (stereo unspecified) | –
15 | – | – | 0.66 µM | 0.78 µM | 108 | 71 µM | 32 | 21 µM | O=C(O)CCC(=O)N1N=C(c2c(-c3ccc(F)c(F)c3)c3ccccc3[nH]c2=O)CC1c1ccc(Cl)cc1 (stereo unspecified) | –
16 | – | – | 5 µM | 8.9 µM | 7 | 37 µM | 15 | 74 µM | O=C(O)/C=C\C(=O)N1N=C(c2c(-c3ccccc3)c3cc(Cl)ccc3[nH]c2=O)CC1c1ccc(Br)cc1 (stereo unspecified) | –
17 | < 30% | < 30% | 95 µM | 59 µM | – | – | – | – | COC(=O)/C=C/C(=O)N1N=C(c2c(-c3ccc(Br)cc3)c3ccccc3[nH]c2=O)CC1c1ccc(Cl)cc1 (stereo unspecified) | –
18 | – | – | 4.5 µM | 7.8 µM | 34 | 152 µM | 24 | 110 µM | COc1cccc(-c2c(C3=NN(C(=O)CCC(=O)O)C(c4ccc(Cl)cc4)C3)c(=O)[nH]c3ccccc23)c1 (stereo unspecified) | –
19 | < 30% | < 30% | 13 µM | 19 µM | – | – | – | – | N#Cc1cccc(-c2c(C3=NN(C(=O)CCC(=O)O)C(c4ccc(Cl)cc4)C3)c(=O)[nH]c3ccccc23)c1 (stereo unspecified) | –
20 | – | – | 0.51 µM | 0.95 µM | 67 | 34 µM | 37 | 19 µM | O=C(O)CCC(=O)N1N=C(c2c(-c3ccc(Cl)cc3)c3ccccc3[nH]c2=O)CC1c1ccc(Br)cc1 (stereo unspecified) | –
